In ChEMBL document CHEMBL1681730, “17,20-lyase inhibitors. Part 4: design, synthesis and structure-activity relationships of naphthylmethylimidazole derivatives as novel 17,20-lyase inhibitors” (Bioorg Med Chem, 2011):

How the values were obtained:
[1] = AUC (0 to 24 hrs) in Crl:CD(SD)IGS rat at 10 mg/kg, po by HPLC analysis; format: ADME, organism-based; set-up: time < 24 hr, dose 10 mg/kg, route oral; conditions: plasma
In short: (§1)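 Male non-fasted 8-week-old rats, n = 3; 1 mg/kg IV or 10 mg/kg oral. Plasma sampled at 5, 10, 15, 30 min and 1, 2, 4, 8, 24 h after IV dosing, or at 15, 30 min and 1, 2, 4, 8, 24 h after oral dosing. Plasma deproteinized with acetonitrile, dried under N₂, taken up in mobile phase, and analysed by reverse-phase HPLC on an ODS column.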

[2] = AUC (0 to 24 hrs) in Crl:CD(SD)IGS rat at 1 mg/kg, iv by HPLC analysis; format: ADME, organism-based; set-up: time < 24 hr, dose 1 mg/kg, route intravenous; conditions: plasma; in short: as §1
[3] = target: T1, Steroid 17-alpha-hydroxylase/17,20 lyase (Homo sapiens, UniProt P05093); assay: Inhibition of 17,20 lyase activity in human
T1 sequence (P05093 whole entry): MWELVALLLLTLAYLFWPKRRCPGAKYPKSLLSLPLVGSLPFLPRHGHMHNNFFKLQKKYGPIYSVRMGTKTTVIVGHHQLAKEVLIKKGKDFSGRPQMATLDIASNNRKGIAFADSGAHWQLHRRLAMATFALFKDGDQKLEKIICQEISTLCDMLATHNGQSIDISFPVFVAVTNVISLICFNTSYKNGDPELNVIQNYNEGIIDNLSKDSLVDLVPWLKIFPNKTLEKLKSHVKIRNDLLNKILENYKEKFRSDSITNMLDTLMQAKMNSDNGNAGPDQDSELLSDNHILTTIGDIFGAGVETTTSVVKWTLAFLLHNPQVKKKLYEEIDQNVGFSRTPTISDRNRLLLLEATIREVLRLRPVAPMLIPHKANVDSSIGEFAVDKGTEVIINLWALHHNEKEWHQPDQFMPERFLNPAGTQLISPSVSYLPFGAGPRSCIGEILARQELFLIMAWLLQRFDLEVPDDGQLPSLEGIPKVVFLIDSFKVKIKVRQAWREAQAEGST
In short: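 Recombinant P450c17 (0.5 pmol) with cytochrome b5 (0.5 pmol) and NADPH-P450 reductase (20.8 ng) in 75 mM phosphate pH 7.4 with 1 mM MgCl2. Substrate 10 nM [1,2-3H]-17α-hydroxypregnenolone, 5 mM NADPH, compound 1–1000 nM. Incubated 15 min at 37 °C, ethyl acetate extraction, DHEA separated from substrate by silica TLC (cyclohexane–ethyl acetate 3:2). IC50 taken as 50% reduction in product.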

[4] = target: T2, Steroid 17-alpha-hydroxylase/17,20 lyase (Rattus norvegicus, UniProt P11715); assay: Inhibition of 17,20 lyase activity in Sprague-Dawley rat testicular microsomes; set-up: species or system Testis
T2 sequence (P11715 whole entry): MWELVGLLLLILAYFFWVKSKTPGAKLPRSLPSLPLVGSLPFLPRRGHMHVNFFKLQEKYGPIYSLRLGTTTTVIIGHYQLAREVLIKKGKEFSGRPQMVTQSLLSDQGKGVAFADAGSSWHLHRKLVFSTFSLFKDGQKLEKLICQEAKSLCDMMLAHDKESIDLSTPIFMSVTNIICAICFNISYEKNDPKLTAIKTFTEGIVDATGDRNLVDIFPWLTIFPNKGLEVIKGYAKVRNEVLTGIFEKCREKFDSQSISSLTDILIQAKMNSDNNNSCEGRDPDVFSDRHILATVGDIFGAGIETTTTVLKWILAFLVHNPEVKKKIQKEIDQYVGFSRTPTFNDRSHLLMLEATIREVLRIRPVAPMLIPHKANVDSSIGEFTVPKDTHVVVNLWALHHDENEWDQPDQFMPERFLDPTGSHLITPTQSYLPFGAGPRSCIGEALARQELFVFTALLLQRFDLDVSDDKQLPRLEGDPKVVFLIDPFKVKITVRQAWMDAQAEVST
In short: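 Testicular microsomes from 13-week-old male SD rats (7 µg protein) in 75 mM phosphate buffer, pH 7.4, with 10 nM [1,2-3H]-17α-hydroxyprogesterone, 5 mM NADPH, and 1–1000 nM test compound (all final). Compounds were diluted in DMF and then in water. Incubation ran 15 min at 37 °C and was stopped with ethyl acetate. IC50 is the concentration that halves product formation.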

Cytochrome P450c11B3 = target: T3, Cytochrome P450c11B3 (Rattus norvegicus, UniProt Q64546); assay: Inhibition of 11-hydroxylase activity in Sprague-Dawley rat adrenal gland; format: tissue-based
T3 sequence (Q64546 whole entry): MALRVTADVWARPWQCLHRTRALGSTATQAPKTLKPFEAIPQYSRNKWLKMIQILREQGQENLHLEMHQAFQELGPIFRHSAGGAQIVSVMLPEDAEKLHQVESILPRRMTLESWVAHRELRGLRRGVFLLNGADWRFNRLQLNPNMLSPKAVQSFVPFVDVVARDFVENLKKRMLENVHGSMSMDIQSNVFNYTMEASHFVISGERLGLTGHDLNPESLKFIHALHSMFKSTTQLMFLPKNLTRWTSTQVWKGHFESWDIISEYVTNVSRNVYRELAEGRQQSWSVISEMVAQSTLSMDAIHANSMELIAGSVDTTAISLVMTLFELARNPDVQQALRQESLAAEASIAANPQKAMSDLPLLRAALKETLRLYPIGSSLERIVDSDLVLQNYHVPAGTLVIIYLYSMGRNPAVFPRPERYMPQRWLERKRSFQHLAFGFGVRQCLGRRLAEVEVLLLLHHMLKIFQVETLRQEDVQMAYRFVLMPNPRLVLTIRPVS
In short: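 Mitochondrial fraction from SD rat adrenal glands, 4 µg protein, in 200 mM mannitol, 4.5 mM HEPES, 2.3 mM K phosphate pH 7.4, 0.1 mM EDTA, 0.03% BSA, 4.5 mM NADPH, 11 mM CaCl2. Substrate 10 nM [1,2-3H]-11-deoxycortisol. Test compound 1–1000 nM, diluted in DMF. Incubated 30 min at 37 °C, stopped with ethyl acetate. Final concentrations.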

Cytochrome P450 2D6 = Cytochrome P450 2D6 (Homo sapiens, UniProt P10635); assay: Inhibition of human CYP2D6; format: ADME
Cytochrome P450 2D6, sequence (P10635 whole entry, canonical isoform): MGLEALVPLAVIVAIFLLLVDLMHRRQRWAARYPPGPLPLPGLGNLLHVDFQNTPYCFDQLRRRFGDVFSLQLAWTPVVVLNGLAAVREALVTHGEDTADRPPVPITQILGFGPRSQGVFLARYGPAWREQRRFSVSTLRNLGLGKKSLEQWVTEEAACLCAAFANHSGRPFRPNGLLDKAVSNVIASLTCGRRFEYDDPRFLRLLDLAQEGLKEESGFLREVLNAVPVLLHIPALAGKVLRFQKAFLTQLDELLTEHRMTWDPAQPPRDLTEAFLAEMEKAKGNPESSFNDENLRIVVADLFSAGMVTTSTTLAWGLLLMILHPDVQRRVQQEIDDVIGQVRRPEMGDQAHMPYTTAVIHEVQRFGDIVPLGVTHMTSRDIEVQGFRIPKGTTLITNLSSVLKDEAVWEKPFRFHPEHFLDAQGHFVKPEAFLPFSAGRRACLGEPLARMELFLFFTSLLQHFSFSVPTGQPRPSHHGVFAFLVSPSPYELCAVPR
In short: (§2)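 Microsomes from human B-lymphoblastoid cells expressing one CYP isoform, with inhibitor at 3, 10 and 30 µmol/L. Buffer 80 mmol/L phosphate pH 7.4 (Tris-HCl pH 7.4 for CYP2C9) with 10 mmol/L MgCl2 and a NADPH-regenerating system. Inhibitor and substrate preincubated 5 min at 37 °C, then microsomes added to start. Marker reactions: tolbutamide hydroxylation (CYP2C8, CYP2C9), bufuralol 1'-hydroxylation (CYP2D6). Control was methanol alone.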

Cytochrome P450 2C8 = target: T4, Cytochrome P450 2C8 (Homo sapiens, UniProt P10632); assay: Inhibition of human CYP2C8; format: ADME; in short: as §2
T4 sequence (P10632 whole entry): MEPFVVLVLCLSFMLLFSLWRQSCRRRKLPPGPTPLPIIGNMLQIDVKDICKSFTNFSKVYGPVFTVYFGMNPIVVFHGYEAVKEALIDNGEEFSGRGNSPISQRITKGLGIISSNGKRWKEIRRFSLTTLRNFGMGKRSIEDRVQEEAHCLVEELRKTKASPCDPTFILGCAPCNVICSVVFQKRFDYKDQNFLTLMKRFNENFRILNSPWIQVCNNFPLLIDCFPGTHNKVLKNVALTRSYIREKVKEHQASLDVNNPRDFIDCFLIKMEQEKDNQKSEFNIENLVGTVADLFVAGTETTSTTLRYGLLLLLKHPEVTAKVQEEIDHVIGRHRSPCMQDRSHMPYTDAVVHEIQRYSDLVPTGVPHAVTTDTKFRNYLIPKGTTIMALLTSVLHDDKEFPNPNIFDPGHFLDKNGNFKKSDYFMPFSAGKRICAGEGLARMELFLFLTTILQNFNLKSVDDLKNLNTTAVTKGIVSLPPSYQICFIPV

[5] = Tmax in Crl:CD(SD)IGS rat at 10 mg/kg, po by HPLC analysis; format: ADME, organism-based; set-up: dose 10 mg/kg, route oral; conditions: in vivo
In short: (§3)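 Non-fasted male Crl:CD(SD)IGS rats, 8 weeks old, n = 3. Dosed 1 mg/kg iv or 10 mg/kg po. Plasma sampled at 5 (iv only), 10 (iv only), 15, 30 min and 1, 2, 4, 8, 24 h. Plasma deproteinized with acetonitrile, supernatant dried under N2, taken up in mobile phase and analysed by HPLC on an ODS column. […] Mean ± SD.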

Cytochrome P450 3A4 = Cytochrome P450 3A4 (Homo sapiens, UniProt P08684); assay: Inhibition of human CYP3A4; format: ADME
Cytochrome P450 3A4, sequence (P08684 whole entry): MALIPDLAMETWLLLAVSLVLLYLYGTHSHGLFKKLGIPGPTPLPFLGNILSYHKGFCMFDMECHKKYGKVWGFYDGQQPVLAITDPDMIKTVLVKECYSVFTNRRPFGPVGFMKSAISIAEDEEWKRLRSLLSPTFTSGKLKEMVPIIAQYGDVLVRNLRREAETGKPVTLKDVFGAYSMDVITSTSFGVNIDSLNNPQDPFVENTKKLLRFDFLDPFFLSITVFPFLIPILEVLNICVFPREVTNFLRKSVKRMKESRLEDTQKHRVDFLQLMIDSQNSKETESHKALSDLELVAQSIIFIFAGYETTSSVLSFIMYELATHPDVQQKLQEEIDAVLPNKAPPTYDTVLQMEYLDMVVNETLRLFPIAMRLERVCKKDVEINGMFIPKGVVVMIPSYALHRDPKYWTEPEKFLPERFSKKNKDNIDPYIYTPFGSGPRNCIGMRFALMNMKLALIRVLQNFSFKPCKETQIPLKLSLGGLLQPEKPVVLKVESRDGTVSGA

[6] = Cmax in Crl:CD(SD)IGS rat at 10 mg/kg, po by HPLC analysis; format: ADME, organism-based; set-up: dose 10 mg/kg, route oral; conditions: in vivo; in short: as §3
[7] = Oral bioavailability in Crl:CD(SD)IGS rat at 10 mg/kg by HPLC analysis; format: ADME, organism-based; conditions: in vivo; in short: as §3
Cytochrome P450 2C9 = Cytochrome P450 2C9 (Homo sapiens, UniProt P11712); assay: Inhibition of human CYP2C9; format: ADME; in short: as §2
Cytochrome P450 2C9, sequence (P11712 whole entry): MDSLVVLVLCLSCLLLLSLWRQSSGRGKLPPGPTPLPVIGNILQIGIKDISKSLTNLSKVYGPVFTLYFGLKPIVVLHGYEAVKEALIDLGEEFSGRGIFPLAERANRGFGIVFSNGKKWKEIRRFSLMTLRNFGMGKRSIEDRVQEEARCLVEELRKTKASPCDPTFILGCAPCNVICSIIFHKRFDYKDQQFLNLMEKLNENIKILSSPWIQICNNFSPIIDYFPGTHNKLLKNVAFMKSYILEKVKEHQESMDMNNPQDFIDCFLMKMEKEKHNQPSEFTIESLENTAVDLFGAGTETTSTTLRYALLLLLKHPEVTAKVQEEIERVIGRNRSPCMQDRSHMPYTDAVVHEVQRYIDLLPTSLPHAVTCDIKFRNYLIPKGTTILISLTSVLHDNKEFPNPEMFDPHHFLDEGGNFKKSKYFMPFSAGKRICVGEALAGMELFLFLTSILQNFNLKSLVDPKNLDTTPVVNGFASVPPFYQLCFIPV

AUC(0-t) at 24 h [1]: 7.32 µg·h/mL | AUC(0-t) at 24 h [2]: 0.573 µg·h/mL | IC50 [3]: 0.019 µM | IC50 [4]: < 0.01 µM | IC50 (Cytochrome P450c11B3): > 1 µM | IC50 (Cytochrome P450 2D6): > 30 µM | IC50 (Cytochrome P450 2C8): 28 µM | Tmax [5]: 25.2 min | IC50 (Cytochrome P450 3A4): > 10 µM | Cmax [6]: 2.94 µg/mL | bioavailability [7]: 128% | IC50 (Cytochrome P450 2C9): < 3 µM
Structure (SMILES): CC(C)[C@](O)(c1ccc2c3c(ccc2c1)C(=O)N(C)C3)c1cnc[nH]1
